Measured values: ChEMBL document CHEMBL3994599, “Pallidopenillines: Polyketides from the Alga-Derived Fungus Penicillium thomii Maire KMM 4675” (J Nat Prod, 2016)
Activity calls are given as the source filed them. The calls are words filed in the database; no cut-off is given here.

Experiments:
MEL28 = experiment: Cytotoxicity against human MEL28 cells assessed as reduction in cell viability up to 100 uM after 24 to 72 hrs by MTT assay; format: functional, cell-based
HCT-116 = experiment: Cytotoxicity against human HCT116 cells assessed as reduction in cell viability up to 100 uM after 24 to 72 hrs by MTT assay; format: functional, cell-based
CWR22R [1] = experiment: Cytotoxicity against human 22Rv1 cells assessed as inhibition of colony formation at 2 uM relative to control; format: functional
How it was run: (§1)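 Soft agar method: 22Rv1 human prostate cancer cells were grown in soft agar with compound. Colony formation and growth were compared with untreated control.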

CWR22R [2] = experiment: Cytotoxicity against human 22Rv1 cells assessed as reduction in cell viability up to 72 hrs by MTT assay; format: functional, cell-based; details: 22Rv1, 72 h
CWR22R [3] = experiment: Cytotoxicity against human 22Rv1 cells assessed as inhibition of colony formation at 1 uM relative to control; format: functional; how it was run: as §1
RAW264.7 = experiment: Inhibition of ROS generation in mouse RAW264.7 cells at 10 uM after 24 hrs by H2DCF-DA staining based fluorescence assay relative to control; format: functional; details: RAW264.7, 24 h
How it was run: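 RAW 264.7 murine macrophages were stimulated with lipopolysaccharide (LPS), and compounds were tested at 10 μM. ROS levels were expressed as percent change relative to control cells treated with LPS alone. Significance was reported as p values.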

Structure (SMILES): CC(=O)OC[C@H]1CC[C@@H]2[C@@H](C(=O)CCO)[C@](C)(O)C=C[C@H]2C1
- Activity (MEL28): inactive
- Activity (HCT-116): inactive

Structure (SMILES): CC(=O)OCCC(=O)[C@@H]1[C@H]2CC[C@H](C)[C@@H](O)[C@@H]2C=C[C@@]1(C)O
- inhibition at 2 µM (CWR22R [1]): 40%
- Activity (MEL28): inactive
- Activity (HCT-116): inactive

Structure (SMILES): CC(=O)OCCC(=O)[C@@H]1[C@H]2CC[C@H](COC(C)=O)C[C@@H]2C=C[C@@]1(C)O
- Activity (MEL28): inactive
- Activity (HCT-116): inactive

Structure (SMILES): C[C@H]1CC[C@H]2[C@@H](C=C[C@@](C)(O)[C@@H]2C(=O)CCO)[C@@H]1O
- Activity (MEL28): inactive
- Activity (HCT-116): inactive

Structure (SMILES): CC(=O)OCCC(=O)[C@H]1C(C)=C[C@@H](O)[C@H]2[C@H](O)[C@@H](C)CC[C@H]12
- IC50 (CWR22R [2]): 9.8 µM
- inhibition at 1 µM (CWR22R [3]): 40%
- inhibition at 10 µM (RAW264.7): 36%

Structure (SMILES): CC(=O)OCCC(=O)[C@@H]1[C@H]2CC[C@H](CO)C[C@@H]2C=C[C@@]1(C)O
- Activity (MEL28): inactive
- Activity (HCT-116): inactive
- inhibition at 10 µM (RAW264.7): 27%

Structure (SMILES): CC(=O)OCCC(=O)[C@@H]1[C@H]2CC[C@H](C)[C@@H](O)[C@@H]2[C@H](Cl)[C@@H](O)[C@@]1(C)O
- inhibition at 10 µM (RAW264.7): 37%
